According to ChEMBL document CHEMBL1177725, “6-(3,4-dichlorophenyl)-1-[(methyloxy)methyl]-3-azabicyclo[4.1.0]heptane: a new potent and selective triple reuptake inhibitor” (J Med Chem, 2010):
Calls of active or inactive are those of the source. The rule behind the calls is not given here.

Legend:
Mus musculus [1] = test: Potentiation of 5-hydroxytryptophan-induced stereotypic behavior in mouse at 10 mg/kg, po administered 2 hrs before 5-hydroxytryptophan challenge measured for 30 mins; type: functional, organism-based; set-up: dose 10 mg/kg
Summary of the method: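 Mice were dosed orally at 3, 10 or 30 mg/kg 120 min before an ip injection of 5-HTP (100 mg/kg). Each mouse was then placed alone in a perspex box, and 5-HTP-induced stereotyped behaviour was assessed.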

Cytochrome P450 3A4 = Cytochrome P450 3A4 (Homo sapiens, UniProt P08684); test: Inhibition of human CYP3A4 after 10 mins; type: ADME
Chain of Cytochrome P450 3A4 (P08684 whole entry): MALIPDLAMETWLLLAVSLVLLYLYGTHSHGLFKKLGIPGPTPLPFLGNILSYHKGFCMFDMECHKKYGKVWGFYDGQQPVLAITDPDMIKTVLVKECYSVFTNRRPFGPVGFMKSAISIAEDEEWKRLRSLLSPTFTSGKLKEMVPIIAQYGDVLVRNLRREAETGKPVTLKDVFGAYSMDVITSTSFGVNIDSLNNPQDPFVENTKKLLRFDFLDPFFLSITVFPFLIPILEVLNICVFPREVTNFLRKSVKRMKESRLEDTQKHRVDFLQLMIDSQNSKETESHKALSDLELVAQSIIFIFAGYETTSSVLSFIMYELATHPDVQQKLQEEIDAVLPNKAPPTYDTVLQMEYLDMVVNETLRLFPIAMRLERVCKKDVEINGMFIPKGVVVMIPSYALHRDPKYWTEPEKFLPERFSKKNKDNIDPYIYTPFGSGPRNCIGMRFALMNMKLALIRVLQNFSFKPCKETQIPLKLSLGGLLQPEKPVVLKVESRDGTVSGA
Summary of the method: (§1)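 Recombinant human CYP bactosomes (0.1 mg/mL) were pre-incubated 10 min at 37 °C in 50 mM phosphate pH 7.4 with compound (0.1–10 μM) and a fluorogenic substrate. Substrates: ethoxyresorufin 0.5 μM (1A2), FCA 50 μM (2C9), BMC 10 μM (2C19), MMC 10 μM (2D6), DEF 1 μM or 7-BQ 25 μM (3A4). Adding an NADPH-regenerating system started the reaction, and metabolite fluorescence was read over 10 min. The IC50 came from rate as percent of control; miconazole served as positive control, with triplicates.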

Cytochrome P450 2D6 = Cytochrome P450 2D6 (Homo sapiens, UniProt P10635); test: Inhibition of human CYP2D6 after 10 mins; type: ADME; summary of the method: as §1
Chain of Cytochrome P450 2D6 (P10635 whole entry): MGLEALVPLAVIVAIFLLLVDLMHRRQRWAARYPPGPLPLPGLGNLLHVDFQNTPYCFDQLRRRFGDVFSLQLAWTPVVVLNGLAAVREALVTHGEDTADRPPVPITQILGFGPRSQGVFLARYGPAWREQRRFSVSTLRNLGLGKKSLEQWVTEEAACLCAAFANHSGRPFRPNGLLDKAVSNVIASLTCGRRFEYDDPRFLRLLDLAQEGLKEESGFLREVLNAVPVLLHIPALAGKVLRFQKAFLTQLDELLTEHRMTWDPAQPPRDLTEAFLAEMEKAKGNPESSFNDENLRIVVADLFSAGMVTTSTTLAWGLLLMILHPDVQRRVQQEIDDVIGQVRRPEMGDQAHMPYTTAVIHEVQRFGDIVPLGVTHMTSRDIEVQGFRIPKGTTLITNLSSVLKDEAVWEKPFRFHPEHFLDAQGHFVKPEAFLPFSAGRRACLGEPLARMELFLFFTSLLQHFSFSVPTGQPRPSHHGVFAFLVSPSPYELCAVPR

Cytochrome P450 2C19 = Cytochrome P450 2C19 (Homo sapiens, UniProt P33261); test: Inhibition of human CYP2C19 after 10 mins; type: ADME; summary of the method: as §1
Chain of Cytochrome P450 2C19 (P33261 whole entry): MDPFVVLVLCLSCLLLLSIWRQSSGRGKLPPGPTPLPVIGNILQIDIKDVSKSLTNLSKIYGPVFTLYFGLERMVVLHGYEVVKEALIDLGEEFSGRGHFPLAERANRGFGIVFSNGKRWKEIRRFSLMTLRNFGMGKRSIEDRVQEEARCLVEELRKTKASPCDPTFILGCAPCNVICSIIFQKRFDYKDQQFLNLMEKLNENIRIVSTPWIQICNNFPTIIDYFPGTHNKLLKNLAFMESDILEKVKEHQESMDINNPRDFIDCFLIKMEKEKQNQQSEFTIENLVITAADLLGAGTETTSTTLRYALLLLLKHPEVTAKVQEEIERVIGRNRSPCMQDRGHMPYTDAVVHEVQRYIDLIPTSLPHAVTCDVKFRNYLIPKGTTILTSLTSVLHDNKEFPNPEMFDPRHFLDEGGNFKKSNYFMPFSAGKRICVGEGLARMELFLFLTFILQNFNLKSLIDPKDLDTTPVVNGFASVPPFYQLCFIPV

Cytochrome P450 2C9 = Cytochrome P450 2C9 (Homo sapiens, UniProt P11712); test: Inhibition of human CYP2C9 after 10 mins; type: ADME; summary of the method: as §1
Chain of Cytochrome P450 2C9 (P11712 whole entry): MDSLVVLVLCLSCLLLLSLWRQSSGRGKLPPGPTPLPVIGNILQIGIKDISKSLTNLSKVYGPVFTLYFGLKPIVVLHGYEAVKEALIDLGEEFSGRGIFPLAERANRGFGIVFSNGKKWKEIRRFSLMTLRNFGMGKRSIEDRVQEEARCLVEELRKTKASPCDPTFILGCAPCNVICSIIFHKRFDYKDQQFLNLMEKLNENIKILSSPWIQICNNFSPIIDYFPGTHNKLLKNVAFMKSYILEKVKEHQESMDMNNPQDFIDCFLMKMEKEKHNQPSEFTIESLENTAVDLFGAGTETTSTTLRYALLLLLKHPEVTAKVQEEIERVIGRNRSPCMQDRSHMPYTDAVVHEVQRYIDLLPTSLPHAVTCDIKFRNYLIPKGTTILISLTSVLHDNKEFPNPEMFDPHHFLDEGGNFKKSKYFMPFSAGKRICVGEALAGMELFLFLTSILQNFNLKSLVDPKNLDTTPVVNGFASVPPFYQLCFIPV

Cytochrome P450 1A2 = biological target: T1, Cytochrome P450 1A2 (Homo sapiens, UniProt P05177); test: Inhibition of human CYP1A2 after 10 mins; type: ADME; summary of the method: as §1
T1 sequence (P05177 whole entry): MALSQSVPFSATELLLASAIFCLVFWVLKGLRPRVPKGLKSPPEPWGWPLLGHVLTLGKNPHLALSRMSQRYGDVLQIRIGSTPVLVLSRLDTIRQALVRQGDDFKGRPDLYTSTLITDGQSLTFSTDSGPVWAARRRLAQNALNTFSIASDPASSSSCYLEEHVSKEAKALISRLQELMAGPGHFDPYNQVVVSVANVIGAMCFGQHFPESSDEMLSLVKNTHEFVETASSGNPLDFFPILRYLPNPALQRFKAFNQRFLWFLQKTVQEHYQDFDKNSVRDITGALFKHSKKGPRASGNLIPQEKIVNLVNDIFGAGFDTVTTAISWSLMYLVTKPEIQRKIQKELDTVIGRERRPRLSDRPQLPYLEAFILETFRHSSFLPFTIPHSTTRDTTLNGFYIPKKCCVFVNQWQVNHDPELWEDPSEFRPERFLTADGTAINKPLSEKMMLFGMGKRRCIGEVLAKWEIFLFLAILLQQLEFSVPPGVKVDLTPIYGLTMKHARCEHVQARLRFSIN

[2] = biological target: Sodium-dependent dopamine transporter (Homo sapiens, UniProt Q01959); test: Displacement of [N-methyl-3H]WIN-35428 from human recombinant DAT expressed in pig LLCPK cells after 2 hrs by liquid scintillation counting; type: cell-based
Chain of Sodium-dependent dopamine transporter (Q01959 whole entry): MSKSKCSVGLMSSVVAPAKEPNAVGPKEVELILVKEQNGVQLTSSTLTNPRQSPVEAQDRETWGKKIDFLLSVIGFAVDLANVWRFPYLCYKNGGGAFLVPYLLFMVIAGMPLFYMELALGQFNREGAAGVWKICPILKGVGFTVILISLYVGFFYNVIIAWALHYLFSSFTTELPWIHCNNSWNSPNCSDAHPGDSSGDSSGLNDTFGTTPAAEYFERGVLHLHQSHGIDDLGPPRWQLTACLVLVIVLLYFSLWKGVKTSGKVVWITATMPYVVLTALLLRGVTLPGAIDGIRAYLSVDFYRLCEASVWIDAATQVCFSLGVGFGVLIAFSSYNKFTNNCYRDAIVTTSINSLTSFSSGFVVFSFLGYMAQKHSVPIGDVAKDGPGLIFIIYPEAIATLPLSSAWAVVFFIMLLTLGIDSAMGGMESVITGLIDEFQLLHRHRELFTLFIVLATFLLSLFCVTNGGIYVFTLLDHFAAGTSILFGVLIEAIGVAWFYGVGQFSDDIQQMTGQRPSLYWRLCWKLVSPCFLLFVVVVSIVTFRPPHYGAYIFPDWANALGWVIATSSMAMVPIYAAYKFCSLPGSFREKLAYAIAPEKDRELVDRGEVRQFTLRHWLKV

[3] = biological target: Sodium-dependent noradrenaline transporter (Homo sapiens, UniProt P23975); test: Displacement of [N-methyl-3H]nisoxetine from human recombinant NET expressed in pig LLCPK cells after 2 hrs by liquid scintillation counting; type: cell-based
Chain of Sodium-dependent noradrenaline transporter (P23975 whole entry): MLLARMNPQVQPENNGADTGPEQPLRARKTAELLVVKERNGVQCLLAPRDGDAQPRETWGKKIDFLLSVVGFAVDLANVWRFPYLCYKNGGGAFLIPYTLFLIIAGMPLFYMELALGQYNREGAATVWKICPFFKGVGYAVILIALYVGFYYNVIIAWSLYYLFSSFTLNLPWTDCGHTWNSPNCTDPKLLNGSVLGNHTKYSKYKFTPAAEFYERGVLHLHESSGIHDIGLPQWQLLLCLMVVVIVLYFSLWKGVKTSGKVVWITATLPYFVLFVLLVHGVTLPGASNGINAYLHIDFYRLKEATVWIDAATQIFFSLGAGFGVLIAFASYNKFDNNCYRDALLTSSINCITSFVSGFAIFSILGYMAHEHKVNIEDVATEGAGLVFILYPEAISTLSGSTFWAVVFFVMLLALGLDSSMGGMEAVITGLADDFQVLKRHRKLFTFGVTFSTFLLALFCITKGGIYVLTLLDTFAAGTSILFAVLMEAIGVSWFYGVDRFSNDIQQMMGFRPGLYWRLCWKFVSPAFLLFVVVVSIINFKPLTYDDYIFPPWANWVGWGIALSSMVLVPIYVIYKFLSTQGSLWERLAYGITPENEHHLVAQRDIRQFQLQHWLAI

[4] = biological target: Sodium-dependent serotonin transporter (Homo sapiens, UniProt P31645); test: Displacement of [N-methyl-3H]citalopram from human recombinant SERT expressed in pig LLCPK cells after 2 hrs by liquid scintillation counting; type: cell-based
Chain of Sodium-dependent serotonin transporter (P31645 whole entry): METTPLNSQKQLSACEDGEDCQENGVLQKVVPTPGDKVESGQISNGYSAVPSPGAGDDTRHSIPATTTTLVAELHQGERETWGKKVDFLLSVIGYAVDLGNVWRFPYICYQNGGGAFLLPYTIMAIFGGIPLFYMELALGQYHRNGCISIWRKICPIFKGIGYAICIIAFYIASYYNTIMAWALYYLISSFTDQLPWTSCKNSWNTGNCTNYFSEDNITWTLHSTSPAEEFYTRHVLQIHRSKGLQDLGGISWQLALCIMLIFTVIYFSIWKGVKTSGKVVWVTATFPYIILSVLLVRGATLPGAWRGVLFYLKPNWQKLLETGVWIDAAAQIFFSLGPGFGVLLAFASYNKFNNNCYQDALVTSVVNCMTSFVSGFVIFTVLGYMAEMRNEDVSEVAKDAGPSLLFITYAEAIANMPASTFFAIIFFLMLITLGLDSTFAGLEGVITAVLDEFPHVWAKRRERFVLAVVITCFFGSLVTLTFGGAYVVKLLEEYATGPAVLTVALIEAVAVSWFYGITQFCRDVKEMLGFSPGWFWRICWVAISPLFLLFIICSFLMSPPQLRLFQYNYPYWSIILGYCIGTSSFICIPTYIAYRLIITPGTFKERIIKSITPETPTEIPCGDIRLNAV

Liver microsomes [5] = test: Intrinsic clearance in rat liver microsomes assessed per gram of protein at 0.5 uM after 30 mins; type: ADME, Microsome; conditions: 0.5 h
Summary of the method: (§2)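 Compound at 0.5 μM with liver microsomes (0.5 mg protein/mL) in 50 mM phosphate pH 7.4 at 37 °C, started with NADPH. Samples at 0, 3, 6, 9, 15 and 30 min were quenched in acetonitrile and analysed by HPLC-MS/MS. Cli came from the first-order elimination constant, scaled assuming 52.5 mg microsomal protein/g.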

Liver microsomes [6] = test: Intrinsic clearance in human liver microsomes assessed per gram of protein at 0.5 uM after 30 mins; type: ADME, Microsome; conditions: 0.5 h; summary of the method: as §2
Mus musculus [7] = test: Antidepressant like activity in mouse assessed as reduction of immobility time at 3 to 30 mg/kg, po administered 2 hrs before test measured during final 4 mins of the 6 mins session by forced swimming test; type: functional, organism-based
Rattus norvegicus [8] = test: Increase of extracellular serotonin level in CD rat nucleus accumbens at 3 mg/kg, ip measured up to 180 mins by microdialysis method; type: functional, organism-based; set-up: dose 3 mg/kg
Summary of the method: (§3)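 Probes of 2 or 4 mm were perfused with artificial CSF at 1.1 μL/min for 2 h, then dosing was 3 mg/kg ip. Dialysate was collected every 20 min into oxalic acid. NE, DA and 5-HT were measured by HPLC with electrochemical detection and expressed as percent of the mean of three basal samples.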

Rattus norvegicus [9] = test: Increase of extracellular dopamine level in CD rat nucleus accumbens at 3 mg/kg, ip measured up to 180 mins by microdialysis method; type: functional, organism-based; set-up: dose 3 mg/kg; summary of the method: as §3
Rattus norvegicus [10] = test: Increase of extracellular norepinephrine level in CD rat nucleus accumbens at 3 mg/kg, ip measured up to 180 mins by microdialysis method; type: functional, organism-based; set-up: dose 3 mg/kg; summary of the method: as §3
Rattus norvegicus [11] = test: Increase of extracellular dopamine level in CD rat medial prefrontal cortex at 3 mg/kg, ip measured up to 180 mins by microdialysis method; type: functional, organism-based; set-up: dose 3 mg/kg; summary of the method: as §3
Rattus norvegicus [12] = test: Increase of extracellular norepinephrine level in CD rat medial prefrontal cortex at 3 mg/kg, ip measured up to 180 mins by microdialysis method; type: functional, organism-based; set-up: dose 3 mg/kg; summary of the method: as §3
Mus musculus [13] = test: Potentiation of 5-hydroxytryptophan-induced stereotypic behavior in po dosed mouse administered 2 hrs before 5-hydroxytryptophan challenge measured for 30 mins; type: functional, organism-based
Summary of the method: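 Mice got oral drug 120 min before an ip 5-HTP challenge (100 mg/kg), then sat singly in a perspex box for scoring of stereotyped behaviour. Oral doses were 3, 10 and 30 mg/kg.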

Rattus norvegicus [14] = test: Increase of extracellular serotonin level in CD rat medial […] at 3 mg/kg, ip measured up to 180 mins by microdialysis method; type: functional, organism-based; set-up: dose 3 mg/kg; summary of the method: as §3

SMILES	Activity (Mus musculus [1])	IC50 (Cytochrome P450 3A4) [µM]	IC50 (Cytochrome P450 2D6) [µM]	IC50 (Cytochrome P450 2C19) [µM]	IC50 (Cytochrome P450 2C9) [µM]	IC50 (Cytochrome P450 1A2) [µM]	Ki [2] [µM]	Ki [3] [µM]	Ki [4] [µM]	CL (Liver microsomes [5]) [mL/min/g]	CL (Liver microsomes [6]) [mL/min/g]	Activity (Mus musculus [7])	Activity (Rattus norvegicus [8])	Activity (Rattus norvegicus [9])	Activity (Rattus norvegicus [10])	Activity (Rattus norvegicus [11])	Activity (Rattus norvegicus [12])	Activity (Mus musculus [13])	Activity (Rattus norvegicus [14])
CN(C)CCCC1(c2ccc(F)cc2)OCc2cc(C#N)ccc21 (stereo not given)	Active	–	–	–	–	–	–	–	–	–	–	–	–	–	–	–	–	–	–
C=CCC(OC)[C@]12CNCC[C@]1(c1ccc(Cl)c(Cl)c1)C2 (mixture of isomers; form 1) [6-(3,4-DICHLOROPHENYL)-1-[1-(METHYLOXY)-3-BUTEN-1-YL]-3-AZABICYCLO[4.1.0]HEPTANE (DIASTEREOMERIC MIX)]	–	3	3	3	3	3	0.00126	0.001	0.000126	–	–	–	–	–	–	–	–	–	–
COC[C@@]12CNCC[C@]1(c1ccc(Cl)c(Cl)c1)C2 (racemic) [GSK1360707]	–	10	3	10	10	10	0.0251	0.0126	0.00158	–	–	–	–	–	–	–	–	–	–
COC[C@@]12CCNC[C@]1(c1ccc(Cl)c(Cl)c1)C2 (racemic) [RAC-1-(3,4-DICHLOROPHENYL)-6-(METHOXYMETHYL)-2-AZABICYCLO[4.1.0]HEPTANE (ENANTIOMERS)]	–	–	–	–	–	–	0.126	0.2	0.0316	1.8	1.4	–	–	–	–	–	–	–	–
COC[C@@]12CNCC[C@]1(c1ccc(Cl)c(Cl)c1)C2 (relative stereo; 17)	–	–	–	–	–	–	–	–	–	–	–	Active	Active	Active	Active	Active	Active	Dose-dependent effect	Active
COC[C@@]12CNCC[C@]1(c1ccc(Cl)c(Cl)c1)C2 (relative stereo; 18) [GSK1360707]	–	10	3	10	10	10	0.1	0.126	0.02	1.8	1.4	–	–	–	–	–	–	–	–
COC[C@@]12CNCC[C@]1(c1ccc3ccccc3c1)C2 (single isomer, unassigned; 28) [1-(METHOXYMETHYL)-6-(NAPHTHALEN-2-YL)-3-AZABICYCLO[4.1.0]HEPTANE (ENANTIOMERIC MIX)]	–	8	8	8	8	8	0.0126	0.01	0.000126	17	1.2	–	–	–	–	–	–	–	–
